ABCB1 inh: blocks JC-1 efflux by human ABCB1 transporter | P08183 | CCRF-Adr cells, flow cytometry | inhibition, % at 6.6 µM | 0.067% of 190,000 active | AID 1326; in the data active = inhibition above about 40%;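 also: 0% = vehicle and 100% = reference inhibitor; higher value means more JC-1 retained so stronger ABCB1 efflux block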
Target sequence (P08183 whole entry, looked up): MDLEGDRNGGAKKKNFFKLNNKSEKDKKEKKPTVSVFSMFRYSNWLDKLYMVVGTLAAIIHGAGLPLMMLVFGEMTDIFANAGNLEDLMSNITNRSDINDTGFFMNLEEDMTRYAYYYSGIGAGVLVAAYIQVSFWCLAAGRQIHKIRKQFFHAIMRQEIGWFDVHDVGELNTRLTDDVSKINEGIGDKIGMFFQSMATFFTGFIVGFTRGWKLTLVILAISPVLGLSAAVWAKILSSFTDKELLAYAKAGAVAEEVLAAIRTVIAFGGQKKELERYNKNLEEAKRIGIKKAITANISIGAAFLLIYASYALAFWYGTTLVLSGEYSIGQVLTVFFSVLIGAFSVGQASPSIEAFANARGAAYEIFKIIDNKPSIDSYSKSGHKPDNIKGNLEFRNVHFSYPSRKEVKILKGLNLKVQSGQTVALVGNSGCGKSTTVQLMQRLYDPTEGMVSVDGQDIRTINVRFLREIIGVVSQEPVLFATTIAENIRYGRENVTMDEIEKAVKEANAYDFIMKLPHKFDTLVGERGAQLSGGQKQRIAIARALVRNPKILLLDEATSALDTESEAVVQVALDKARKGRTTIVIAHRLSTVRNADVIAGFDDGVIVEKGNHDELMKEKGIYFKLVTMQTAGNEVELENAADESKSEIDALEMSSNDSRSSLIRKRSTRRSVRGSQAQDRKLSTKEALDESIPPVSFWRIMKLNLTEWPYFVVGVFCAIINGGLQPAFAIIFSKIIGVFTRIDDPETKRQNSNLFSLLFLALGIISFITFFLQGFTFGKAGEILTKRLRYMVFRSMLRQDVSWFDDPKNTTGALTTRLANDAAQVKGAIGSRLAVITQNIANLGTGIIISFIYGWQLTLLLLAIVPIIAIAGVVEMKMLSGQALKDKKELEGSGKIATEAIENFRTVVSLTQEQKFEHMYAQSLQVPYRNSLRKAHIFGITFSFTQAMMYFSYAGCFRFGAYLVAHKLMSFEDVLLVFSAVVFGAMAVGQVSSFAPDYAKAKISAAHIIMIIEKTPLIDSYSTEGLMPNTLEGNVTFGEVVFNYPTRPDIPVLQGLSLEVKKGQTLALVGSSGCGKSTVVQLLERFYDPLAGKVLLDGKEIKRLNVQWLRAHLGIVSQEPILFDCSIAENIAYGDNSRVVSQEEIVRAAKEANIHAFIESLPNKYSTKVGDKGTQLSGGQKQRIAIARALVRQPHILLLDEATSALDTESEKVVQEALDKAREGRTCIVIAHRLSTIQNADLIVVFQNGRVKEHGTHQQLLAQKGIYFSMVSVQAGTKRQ
RAM inhibit: inhibitors of the yeast RAM network | inhibition, % at 50 µM | 1.8% of 190,000 active | S. cerevisiae dse1pr::URA3 reporter, 5-FOA growth OD615, 2 d; analog-sensitive cbk1-as2 kinase mutant strain;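 active = inhibition above a set limit, 3 SD over mean compound inhibition, cut at about 8.4% in these data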;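 also: 0% = DMSO-only wells with no growth and 100% = 10 µM 1-NA-PP1 full growth; inhibition rescues growth on 5-FOA so higher OD means more RAM inhibition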
Arbovirus anti: arbovirus infection inhibition | arbovirus infection cell-based antiviral screen | inhibition, % at 10 µM | 0.37% of 200,000 active; in the data active = inhibition above about 30%
ABCG2 block: blocks JC-1 efflux by human ABCG2 transporter; Q9UNQ0; IgMXP3 cells, flow cytometry; inhibition, % at 6.6 µM; 0.1% of 190,000 active; AID 1325;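 active = inhibition above 80%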;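 also: 0% = DMSO and 100% = nicardipine control wells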
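Times: 10 min at 25 °C | Test system: Two drug-resistant human cell lines, ABCG2 and ABCB1 | Quantity: 3 million cells/mL final, two lines in 1:1 ratio | Signal: Flow cytometry, 530 nm JC-1 signal | Dosing: Compound at 6.6 µM | Controls: Nicardipine and DMSO wells | Reagent: JC-1 as fluorescent efflux pump substrate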
An asterisk follows results filed as active. Hits are enriched below; roughly 2.3% of the tested compounds scored in any of these assays.

SMILES	ABCB1 inh	RAM inhibit	Arbovirus anti	ABCG2 block
O=C(c1ccco1)N1CCN(C(=O)c2cccc3c2C(=O)N(C2CCCCC2)C3)CC1	-2.9	1.6	5.7	-9.6
O=[N+]([O-])c1cccc(-c2nc(-c3cccs3)c(-c3cccs3)[nH]2)c1	-0.5	5.0	3.5	15.9
FC(F)(F)c1cc(-c2ccccc2)nc(NCc2cccs2)n1	0.5	1.3	-27.7	18.5
Cc1oc2c(CN(C)C)c(O)ccc2c(=O)c1-c1cscn1	-0.1	-0.4	0.6	-0.3
CCN(Cc1cnn(C)c1)Cc1nc(Cc2ccccc2Cl)no1	0.2	1.0	1.9	0.7
O=[N+]([O-])c1ccc(N/N=C/c2sc(N3CCOCC3)nc2-c2ccccc2)c(S(=O)(=O)Nc2ccccc2Cl)c1	8.5	8.4*	-18.1	1.8
COCCNCC(=O)Nc1ccccc1Sc1ccccc1	0.0	-0.9	-11.4	0.0
O=C(O)c1nn(CCOc2cccc(Cl)c2)c(=O)c2ccccc12	3.0	8.8*	7.2	13.5
COc1ccc(NC(=O)Nc2ccc(F)cc2F)cc1	0.4	1.5	1.3	15.2
Cc1cc(C)c(C#N)c(SCC(=O)c2cc(C)n(CCc3ccccc3)c2C)n1	0.6	6.7	10.8	5.3
COC(=O)c1sc2ncccc2c1OCc1cccc(Cl)c1	0.6	9.6*	2.9	5.4
CCN1CCN(C(=S)c2ccc(OC)cc2)CC1	0.2	1.7	3.5	6.5
COc1ccc(OC)c(C(=O)c2ccc(C(=O)Nc3ccccc3)cc2)c1	1.1	3.7	-13.6	37.0
O=C(CSc1nnc(SCc2cccc3ccccc23)s1)c1ccc2c(c1)OCO2	-0.3	8.8*	-20.4	-1.2
COc1ccc(-c2c(C(C)=O)c(C)nc3sc4c(=N)n(N)cnc4c23)cc1	0.8	1.4	-15.3	0.2
Cc1ncc(CN2CCN(C3CCCC3)C(CCO)C2)s1 (stereo not drawn)	1.4	-1.2	1.3	6.1
COc1ccc(CCNC(=O)CSc2cn(Cc3ccccc3)c3ccccc23)cc1OC	1.8	10.1*	14.0	19.8
COCCN1Cc2cccc(C(=O)NCc3cccnc3)c2C1=O	0.1	1.0	5.6	0.4
COc1ccccc1CN(C)C(=O)C1COc2ccccc2O1 (stereo not drawn)	0.0	0.9	-3.0	0.4
Cc1cc(C)n(C(=O)CNC(=O)C(c2ccccc2)c2ccccc2)n1	1.0	8.8*	0.2	3.8
COc1ccc(/C=C/C(=O)c2ccc3c4c(cccc24)CC3)cc1	-0.9	8.8*	21.3	2.2
O=C(C1=C[C@@H](c2ccc(Br)cc2)C[C@@H](OCc2ccc(CO)cc2)O1)N1CCOCC1	0.6	9.2*	2.5	1.1
CCOc1ccc(NC(=S)c2ccncc2)cc1	0.5	0.0	-3.3	4.0
COc1ccccc1NC(=O)CN1CCC(n2c(C)nc3cc(F)ccc32)CC1	3.2	0.7	32.6*	7.4
N#Cc1ccccc1NC(=O)CSc1nnc(-c2ccccc2O)n1-c1ccccc1	1.3	10.2*	-1.1	8.0
SMILES	ABCB1 inh	RAM inhibit	Arbovirus anti	ABCG2 block
O=C(Nc1cc(C(F)(F)F)ccc1N1CCOCC1)c1ccco1	0.1	2.6	-2.7	2.0
COc1cccc(NC(=O)c2ccc3c(c2)N(CC(=O)N2CCCCC2)C(=O)C(C)(C)O3)c1	0.2	8.8*	-2.3	1.0
O=c1cnn([C@@H]2O[C@H](CO)[C@@H](O)[C@H]2O)c(=O)[nH]1	0.7	0.0	78.3*	2.2
Cc1ccc(OCC(=O)NN=C2c3ccccc3-c3ccccc32)cc1	1.6	2.0	-8.8	52.2
Cn1cnc([N+](=O)[O-])c1SCC(O)CCl (stereo not drawn)	-0.4	-0.5	-0.4	-0.8
COC(=O)c1ccccc1NC(=O)CN1CCC(n2nnc3cc(C(F)(F)F)ccc32)CC1	1.2	6.3	31.7*	4.3
COC(=O)c1nnn(CC(=O)NC(=O)Nc2ccc(F)cc2)c1C(=O)OC	3.5	-0.4	0.9	8.1
Cc1ccc(-c2cc(-c3ccccc3)nc(Cl)n2)cc1	0.1	9.4*	2.2	0.6
O=C(NC(=S)NCCC1=CCCCC1)c1ccccc1Br	-0.7	7.5	37.3*	-2.4
COc1ccc(C(=O)C23CC4CC(C2)CC(C(=O)c2ccc(OC)cc2)(C4)C3)cc1	1.5	9.1*	6.6	4.1
COc1cc(Br)cc(CNc2ccc(F)c([N+](=O)[O-])c2)c1O	4.1	8.9*	-10.5	20.8
CCC(C)NS(=O)(=O)c1ccc(NC(=O)C(Sc2ccccc2)c2ccccc2)cc1 (stereo not drawn)	-0.2	1.1	-14.9	3.5
Clc1ccc(Cc2noc(CN3CCN(c4ccccc4)CC3)n2)c(Cl)c1	4.8	3.3	18.0	1.3
O=C(NCc1ccc2c(c1)OCO2)c1ccc(COc2cc(Cl)ccc2Cl)o1	0.6	9.4*	-14.0	4.6
COCCCn1c(SCC(=O)N2CCc3ccccc32)nnc1-c1ccco1	2.9	8.6*	-6.9	16.7
c1ccc(-c2cc(-c3ccccc3)n3ncnc3n2)cc1	1.5	0.1	2.7	20.2
CN(C)S(=O)(=O)c1cccc(NC(=S)NN=C(Cc2ccccc2)Cc2ccccc2)c1	0.7	10.4*	-13.3	4.0
CCOC(=O)c1c(NC(=O)CSc2nnnn2C)sc(C)c1C	0.6	0.4	-3.0	6.1
O=C(NC(c1ccccc1)c1ccccc1)C1(c2cccs2)CCOCC1	1.3	4.2	0.4	-1.2
S=C(Nc1ccc(Cl)cc1)c1nc2ccccc2s1	-0.2	8.4*	3.2	0.7
CC(C)(C)c1ccc(C(=O)NC(=S)NCC2CCCO2)cc1 (stereo not drawn)	-1.1	0.2	40.4*	-3.2
COc1ccc(OC)c(C(=O)CSc2nnc(-c3ccc(OC)c(OC)c3)o2)c1	0.3	10.1*	-11.6	0.8
CCc1ccc(N(CC(=O)NC2CCCC2)S(=O)(=O)c2c(C)noc2C)cc1	1.3	9.0*	-0.6	3.5
CC(C)OCCCN1CN(S(=O)(=O)c2ccc(Cl)cc2)c2nc3ccccc3nc21	4.5	4.9	6.4	11.8
NS(=O)(=O)c1ccc(CCNC(=O)Nc2ccc(Cl)c(Cl)c2)cc1	0.0	10.7*	-22.8	0.2
CCOc1ccc2nc(SCc3ccc(OC)cc3)sc2c1	-1.6	0.9	17.8	0.2
O=C(NCc1ccc2c(c1)OCO2)c1ccc(CSCc2ccc(Cl)cc2)o1	0.3	7.3	-11.3	5.7
Nc1nc(NC(=O)/C=C\C(=O)O)nn1-c1ccccc1	0.1	0.9	5.2	2.5
CCOC(=O)c1sc(NC(=O)c2ccc(S(=O)(=O)N(C)C)cc2)nc1C	0.1	10.1*	-0.4	1.2
CCCCNC(=O)/C(C#N)=c1\s/c(=C\c2ccccc2OC(F)F)c(=O)n1CCCOC	1.8	9.2*	-6.5	32.8

Screening results as filed in PubChem.
